In brackets after ≈: the same amount, converted by molar mass.
Experiments:
[1] = tested on: HCT-116; assay: Survivability of human HCT116 cells assessed as cell kill at >=3 ng/mL after 2 hrs; assay type: functional
[2] = tested on: HCT-116; assay: Survivability of human HCT116 cells assessed as cell kill at >= 2 ng/mL after 24 hrs; assay type: functional
[3] = tested on: HCT-116; assay: Survivability of human HCT116 cells assessed as cell kill at >=120 pg/mL after 168 hrs; assay type: functional
[4] = tested on: Mus musculus; assay: Toxicity in SCID mouse at 125 ug/kg bolus injection; assay type: organism-based; details: in vivo, 0.125 mg/kg
Method in brief: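 HCT-116 tumor-bearing SCID mice (>17 g, 5 per group). Single intravenous tail-vein bolus of 125 μg/kg (drug at […], 0.25 mL) started 1 day after subcutaneous inoculation of 10⁶ cells. Vehicle was DMSO diluted 1:1 with Cremophor–propylene glycol (40:60), then ≥20-fold in saline. Mice were monitored until sacrifice at day 30.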

[5] = tested on: HCT-116; assay: Antitumor activity in human HCT116 tumor-bearing SCID mouse at 62 ug/kg bolus injection after 23 days relative to control; assay type: functional
Method in brief: (§1)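 SCID mice (>17 g, weights within 5 g) implanted subcutaneously with 10⁶ tissue-culture-derived HCT-116 cells, 5 per group. Starting 1 day after inoculation, a single intravenous tail-vein bolus (drug at […], 0.25 mL) was given in DMSO diluted 1:1 with Cremophor–propylene glycol (40:60), then ≥20-fold in saline. Tumor weight followed daily. Minimum %T/C reported. Sacrifice at day 30.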

[6] = tested on: HCT-116; assay: Antitumor activity in human HCT116 tumor-bearing SCID mouse at 31 ug/kg bolus injection after 23 days relative to control; assay type: functional; method in brief: as §1
[7] = tested on: MDA-MB-231; assay: Growth inhibition of MDA-MB-231 cells; assay type: functional, cell-based; details: Homo sapiens
Method in brief: (§2)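 Cells seeded at 5×10^4 per T25 flask in RPMI 1640 with 15% BCS, pen/strep and glutamine. After 3 days (log phase, 5×10^5 cells/flask), compound was added at 10 to 10^-5 μg/mL. After 3 more days, cells were trypsinized and viable and dead cells counted by 0.08% trypan blue exclusion. IC50 determined.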

[8] = tested on: HT-29; assay: Growth inhibition of HT29 cells; assay type: functional, cell-based; details: Homo sapiens; method in brief: as §2
[9] = Growth inhibition of H125 cells; assay type: functional, cell-based; details: Homo sapiens, NCI-H125; method in brief: as §2
[10] = tested on: L1210; assay: Growth inhibition of L1210 cells; assay type: functional, cell-based; details: Mus musculus; method in brief: as §2

For `C=C(C)C[C@H](OC)[C@H](O)C(=O)N[C@@H](OC)C1C[C@@H](O)C(C)(C)[C@@H](C[C@H](O)[C@@H](C)[C@@H]2Cc3c(C)c(O)cc(O)c3C(=O)O2)O1` (stereo not given in full) [IRCINIASTATIN], the Survival [1] was 90%, the Survival [2] was 90% and the Survival [3] was 90%. For the same molecule, the Activity [4] was “Toxic”, the Activity [5] was 75% and the Activity [6] was 86%. For the same molecule, the IC50 [7] was 0.2 ng/mL (≈ 0.328 nM), the IC50 [8] was 5 ng/mL (≈ 8.2 nM) and the IC50 [9] was 0.12 ng/mL (≈ 0.197 nM). For the same molecule, the IC50 [10] was 0.18 ng/mL (≈ 0.295 nM).
